# Reference: ChEMBL document CHEMBL1142136, “Contribution of target gene mutations and efflux to decreased susceptibility of Salmonella enterica serovar typhimurium to fluoroquinolones and other antimicrobials” (2007)
# How the values were obtained:
# Type in all cases: functional, Salmonella enterica subsp. enterica serovar Typhimurium
# [1] = test system: Salmonella typhimurium; assay: Antimicrobial activity against Salmonella enterica serovar Typhimurium S21 acrAB::Kan
# In short: (§1)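 MICs by automated broth microdilution panels, interpreted to CLSI broth microdilution standards. Ciprofloxacin additionally tested by agar dilution across 0.0075 to 128 μg/ml. Quality control strains: E. coli ATCC 25922 and 35218, Enterococcus faecalis ATCC 29212, S. aureus ATCC 29213, P. aeruginosa ATCC 27853. Test strains are kanamycin-marked deletion mutants of ground-beef isolate S21.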
# [2] = test system: Salmonella typhimurium; assay: Antimicrobial activity against Salmonella enterica serovar Typhimurium S21-4 gyrA+ with ParC S80I mutation
# In short: (§2)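 MICs measured by broth microdilution on the Sensititre automated system and interpreted by CLSI broth microdilution standards. Ciprofloxacin was also tested by agar dilution, widening the range to 0.0075–128 μg/ml. Quality control strains were E. coli ATCC 25922 and 35218, E. faecalis ATCC 29212, S. aureus ATCC 29213 and P. aeruginosa ATCC 27853.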
# [3] = test system: Salmonella typhimurium; assay: Antimicrobial activity against Salmonella enterica serovar Typhimurium S21-1 gyrA+; in short: as §2
# [4] = test system: Salmonella typhimurium; assay: Antimicrobial activity against Salmonella enterica serovar Typhimurium CHS14 with GyrA D87G mutation; in short: as §2
# [5] = test system: Salmonella typhimurium; assay: Antimicrobial activity against Salmonella enterica serovar Typhimurium S21-1 tolC::Kan with GyrA S83F mutation; in short: as §2
# [6] = test system: Salmonella typhimurium; assay: Antimicrobial activity against Salmonella enterica serovar Typhimurium CS3 tolC::Kan with GyrA S83F, D87N, parC S80I mutation; in short: as §2
# [7] = test system: Salmonella typhimurium; assay: Antimicrobial activity against Salmonella enterica serovar Typhimurium S21 tolC::Kan; in short: as §1
# [8] = test system: Salmonella typhimurium; assay: Antimicrobial activity against Salmonella enterica serovar Typhimurium CHS14 acrAB::Kan with GyrA D87G mutation; in short: as §2
# [9] = test system: Salmonella typhimurium; assay: Antimicrobial activity against Salmonella enterica serovar Typhimurium CS1 acrAB::Kan with GyrA S83F, D87N, ParC S80I mutation; in short: as §2
# [10] = test system: Salmonella typhimurium; assay: Antimicrobial activity against Salmonella enterica serovar Typhimurium CHS14 gyrA+ with GyrA D87G mutation; in short: as §2
# [11] = test system: Salmonella typhimurium; assay: Antimicrobial activity against Salmonella enterica serovar Typhimurium S21-2 tolC::Kan with GyrA S83F, ParC S80I mutation; in short: as §2
# [12] = test system: Salmonella typhimurium; assay: Antimicrobial activity against Salmonella enterica serovar Typhimurium CS9 with GyrA S83F, D87N, ParC S80I mutation; in short: as §2
# [13] = test system: Salmonella typhimurium; assay: Antimicrobial activity against Salmonella enterica serovar Typhimurium S21-4 acrAB::Kan with GyrA S83F, ParC S80I mutation; in short: as §2
# [14] = test system: Salmonella typhimurium; assay: Antimicrobial activity against Salmonella enterica serovar Typhimurium CHS18 gyrA+ with GyrA S38F mutation; in short: as §2
# [15] = test system: Salmonella typhimurium; assay: Antimicrobial activity against Salmonella enterica serovar Typhimurium S21-2 acrAB::Kan with GyrA S83F, ParC S80I mutation; in short: as §2
# [16] = test system: Salmonella typhimurium; assay: Antimicrobial activity against Salmonella enterica serovar Typhimurium CS1 gyrA+ with GyrA S83F, D87N, ParC S80I mutation; in short: as §2
# [17] = test system: Salmonella typhimurium; assay: Antimicrobial activity against Salmonella enterica serovar Typhimurium CS3 with GyrA S83F, D87N, ParC S80I mutation; in short: as §2
# [18] = test system: Salmonella typhimurium; assay: Antimicrobial activity against Salmonella enterica serovar Typhimurium CHS38 with GyrA D87G mutation; in short: as §2
# [19] = test system: Salmonella typhimurium; assay: Antimicrobial activity against Salmonella enterica serovar Typhimurium CHS38 gyrA+ with GyrA D87G mutation; in short: as §2
# [20] = test system: Salmonella typhimurium; assay: Antimicrobial activity against Salmonella enterica serovar Typhimurium CHS18 acrAB::Kan with GyrA S38F mutation; in short: as §2
# [21] = test system: Salmonella typhimurium; assay: Antimicrobial activity against Salmonella enterica serovar Typhimurium S21-4 with GyrA S83F, ParC S80I mutation; in short: as §2
# [22] = test system: Salmonella typhimurium; assay: Antimicrobial activity against Salmonella enterica serovar Typhimurium CS9 acrAB::Kan with GyrA S83F, D87N, ParC S80I mutation; in short: as §2
# [23] = test system: Salmonella typhimurium; assay: Antimicrobial activity against Salmonella enterica serovar Typhimurium S21-3 gyrA+ with ParC S80I mutation; in short: as §2
# [24] = test system: Salmonella typhimurium; assay: Antimicrobial activity against Salmonella enterica serovar Typhimurium CHS14 tolC::Kan with GyrA D87G mutant; in short: as §2
# [25] = test system: Salmonella typhimurium; assay: Antimicrobial activity against Salmonella enterica serovar Typhimurium CHS18 tolC::Kan with GyrA S38F mutation; in short: as §2
# [26] = test system: Salmonella typhimurium; assay: Antimicrobial activity against Salmonella enterica serovar Typhimurium S21-2 with GyrA S83F, ParC S80I mutation; in short: as §2
# [27] = test system: Salmonella typhimurium; assay: Antimicrobial activity against Salmonella enterica serovar Typhimurium CS9 gyrA+ with GyrA S83F, D87N, ParC S80I mutation; in short: as §2
# [28] = test system: Salmonella typhimurium; assay: Antimicrobial activity against Salmonella enterica serovar Typhimurium S21-1 GyrA S83F mutant; in short: as §2
# [29] = test system: Salmonella typhimurium; assay: Antimicrobial activity against Salmonella enterica serovar Typhimurium CS9 tolC::Kan with GyrA S83F, D87N, ParC S80I mutation; in short: as §2
# [30] = test system: Salmonella typhimurium; assay: Antimicrobial activity against Salmonella enterica serovar Typhimurium CHS18 with GyrA S38F mutation; in short: as §2
# [31] = test system: Salmonella typhimurium; assay: Antimicrobial activity against Salmonella enterica serovar Typhimurium CS1 tolC::Kan with GyrA S83F, D87N, ParC S80I mutation; in short: as §2
# [32] = test system: Salmonella typhimurium; assay: Antimicrobial activity against Salmonella enterica serovar Typhimurium S21-3 tolC::Kan with GyrA S83F, ParC S80I mutation; in short: as §2
# [33] = test system: Salmonella typhimurium; assay: Antimicrobial activity against Salmonella enterica serovar Typhimurium S21-3 acrAB::Kan with GyrA S83F, ParC S80I mutation; in short: as §2
# [34] = test system: Salmonella typhimurium; assay: Antimicrobial activity against Salmonella enterica serovar Typhimurium CS3 acrAB::Kan with GyrA S83F, D87N, ParC S80I mutation; in short: as §2
# [35] = test system: Salmonella typhimurium; assay: Antimicrobial activity against Salmonella enterica serovar Typhimurium S21 gyrA+; in short: as §2
# [36] = test system: Salmonella typhimurium; assay: Antimicrobial activity against Salmonella enterica serovar Typhimurium CHS38 acrAB::Kan with GyrA D87G mutation; in short: as §2
# [37] = test system: Salmonella typhimurium; assay: Antimicrobial activity against Salmonella enterica serovar Typhimurium GyrA S21-1 acrAB::Kan with GyrA S83F mutation; in short: as §2
# [38] = test system: Salmonella typhimurium; assay: Antimicrobial activity against Salmonella enterica serovar Typhimurium S21-4 tolC::Kan with GyrA S83F, ParC S80I mutation; in short: as §2
# [39] = test system: Salmonella typhimurium; assay: Antimicrobial activity against Salmonella enterica serovar Typhimurium S21-2 gyrA+ with ParC S80I mutation; in short: as §2
# [40] = test system: Salmonella typhimurium; assay: Antimicrobial activity against Salmonella enterica serovar Typhimurium CS3 gyrA+ with GyrA S83F, D87N, ParC S80I mutation; in short: as §2
# [41] = test system: Salmonella typhimurium; assay: Antimicrobial activity against Salmonella enterica serovar Typhimurium S21; in short: as §2
# [42] = test system: Salmonella typhimurium; assay: Antimicrobial activity against Salmonella enterica serovar Typhimurium CHS38 tolC::Kan with GyrA D87G mutation; in short: as §2
# [43] = test system: Salmonella typhimurium; assay: Antimicrobial activity against Salmonella enterica serovar Typhimurium S21-3 with GyrA S83F, ParC S80I mutation; in short: as §2
# [44] = test system: Salmonella typhimurium; assay: Antimicrobial activity against Salmonella enterica serovar Typhimurium CS1 with GyrA S83F, D87N, ParC S80I mutation; in short: as §2
compound,measurement,setting,value
CO[C@@]1(NC(=O)Cc2cccs2)C(=O)N2C(C(=O)O)=C(COC(N)=O)CS[C@@H]21 [CEFOXITIN],MIC,[1],1 µg/mL
same,MIC,[2],> 16 µg/mL
same,MIC,[3],2 µg/mL
same,MIC,[4],4 µg/mL
same,MIC,[5],1 µg/mL
same,MIC,[6],1 µg/mL
same,MIC,[7],1 µg/mL
same,MIC,[8],1 µg/mL
same,MIC,[9],1 µg/mL
same,MIC,[10],2 µg/mL
same,MIC,[11],2 µg/mL
same,MIC,[12],1 µg/mL
same,MIC,[13],1 µg/mL
same,MIC,[14],2 µg/mL
same,MIC,[15],2 µg/mL
same,MIC,[16],2 µg/mL
same,MIC,[17],1 µg/mL
same,MIC,[18],4 µg/mL
same,MIC,[19],4 µg/mL
same,MIC,[20],1 µg/mL
same,MIC,[21],> 16 µg/mL
same,MIC,[22],1 µg/mL
same,MIC,[23],> 16 µg/mL
same,MIC,[24],1 µg/mL
same,MIC,[25],1 µg/mL
same,MIC,[26],> 16 µg/mL
same,MIC,[27],2 µg/mL
same,MIC,[28],2 µg/mL
same,MIC,[29],1 µg/mL
same,MIC,[30],2 µg/mL
same,MIC,[31],1 µg/mL
same,MIC,[32],1 µg/mL
same,MIC,[33],1 µg/mL
same,MIC,[34],1 µg/mL
same,MIC,[35],4 µg/mL
same,MIC,[36],0.5 µg/mL
same,MIC,[37],1 µg/mL
same,MIC,[38],2 µg/mL
same,MIC,[39],> 16 µg/mL
same,MIC,[40],2 µg/mL
same,MIC,[41],4 µg/mL
same,MIC,[42],0.5 µg/mL
same,MIC,[43],> 16 µg/mL
same,MIC,[44],1 µg/mL
